Experiments:
Assay type in all cases: functional
A498 = experiment: Growth inhibition of human A498 cells assessed as cell growth at 10^-6 M incubated for 48 hrs by sulforhodamine B assay; details: A498, 48 h, read-out: Activity
Method in brief: (§1)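 Five-dose assay: five concentrations from 10-fold or ½-log serial dilutions. Cells are plated at 5,000–40,000 per well according to doubling time, grown 24 h, then exposed 48 h at 37 °C, 5% CO₂. Fixed with cold 50% TCA (final addition) for 60 min at 4 °C and stained with 0.4% SRB in 1% acetic acid. Bound dye is solubilized in 10 mM Tris base and read at 515 nm. GI₅₀ is where [(Ti−Tz)/(C−Tz)]×100 = 50, with a time-zero plate as Tz.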

MDA-MB-231 = experiment: Growth inhibition of human MDA-MB-231 cells assessed as cell growth at 10^-7 M incubated for 48 hrs by sulforhodamine B assay; details: MDA-MB-231, 48 h, read-out: Activity
[1] = Growth inhibition of human LOXIMVI cells assessed as cell growth at 10^-8 M incubated for 48 hrs by sulforhodamine B assay; details: LOX IMVI, read-out: Activity
[2] = Growth inhibition of human UO31 cells assessed as cell growth at 10^-6 M incubated for 48 hrs by sulforhodamine B assay; details: UO-31, 48 h, read-out: Activity
SK-MEL-2 = experiment: Growth inhibition of human SK-MEL-2 cells incubated for 48 hrs by sulforhodamine B assay; details: SK-MEL-2, 48 h
Method in brief: (§2)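 Cells were plated at 5,000–40,000 per well according to doubling time and preincubated 24 h at 37 °C in 5% CO2; time-zero plates were then TCA-fixed. Five concentrations (10-fold or ½-log dilutions, DMSO stock) were incubated 48 h. Cells were TCA-fixed, stained with 0.4% SRB and read at 515 nm. GI50 was taken where [(Ti−Tz)/(C−Tz)]×100 = 50.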

[3] = Growth inhibition of human MOLT4 cells assessed as cell growth at 10^-5 M incubated for 48 hrs by sulforhodamine B assay; details: MOLT-4, 48 h, read-out: Activity
[4] = Growth inhibition of human HL-60(TB) cells assessed as cell growth at 10^-6 M incubated for 48 hrs by sulforhodamine B assay; details: HL-60, 48 h, read-out: Activity
Method in brief: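 Cells plated at 5,000–40,000/well according to doubling time and preincubated 24 h at 37 °C, 5% CO₂, with time-zero plates TCA-fixed. Drugs were kept as DMSO concentrates at 400× the top concentration and diluted in medium with 50 µg/ml gentamicin. Five 10-fold or ½-log dilutions were run for 48 h, followed by SRB staining and A515. Percent growth = (Ti−Tz)/(C−Tz)×100, or (Ti−Tz)/Tz×100 when Ti<Tz.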

[5] = Growth inhibition of human BT549 cells assessed as cell growth at 10^-8 M incubated for 48 hrs by sulforhodamine B assay; details: BT-549, 48 h, read-out: Activity; method in brief: as §1
[6] = Growth inhibition of human SNB75 cells assessed as cell growth at 10^-5 M incubated for 48 hrs by sulforhodamine B assay; details: SNB-75, 48 h, read-out: Activity
SK-MEL-28 = experiment: Growth inhibition of human SK-MEL-28 cells assessed as cell growth at 10^-8 M incubated for 48 hrs by sulforhodamine B assay; details: SK-MEL-28, 48 h, read-out: Activity
HT-29 = experiment: Growth inhibition of human HT-29 cells incubated for 48 hrs by sulforhodamine B assay; details: HT-29, 48 h; method in brief: as §2
NCI/ADR-RES = experiment: Growth inhibition of human NCI/ADR-RES cells assessed as cell growth at 10^-8 M incubated for 48 hrs by sulforhodamine B assay; details: read-out: Activity
[7] = Growth inhibition of human OVCAR4 cells assessed as cell growth at 10^-6 M incubated for 48 hrs by sulforhodamine B assay; details: OVCAR-4, 48 h, read-out: Activity
NCI-H460 = experiment: Growth inhibition of human NCI-H460 cells assessed as cell growth at 10^-7 M incubated for 48 hrs by sulforhodamine B assay; details: NCI-H460, 48 h, read-out: Activity
786-0 = experiment: Growth inhibition of human 786-0 cells assessed as cell growth at 10 uM incubated for 48 hrs by sulforhodamine B assay; details: 786-0, 48 h, read-out: Activity
Method in brief: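 One-dose screen at 10 µM final. Cells are plated at 5,000–40,000 per well according to doubling time and preincubated 24 h at 37 °C, 5% CO₂. Compound (DMSO stock diluted in medium with 50 µg/ml gentamicin) is then added for 48 h. Growth percent is read by sulforhodamine B staining, absorbance at 515 nm.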

[8] = Growth inhibition of human HL-60(TB) cells assessed as cell growth at 10 uM incubated for 48 hrs by sulforhodamine B assay; details: HL-60, 48 h, read-out: Activity
[9] = Growth inhibition of human OVCAR3 cells assessed as cell growth at 10^-6 M incubated for 48 hrs by sulforhodamine B assay; details: OVCAR-3, 48 h, read-out: Activity
[10] = Growth inhibition of human SNB19 cells assessed as cell growth at 10^-8 M incubated for 48 hrs by sulforhodamine B assay; details: SNB-19, 48 h, read-out: Activity
[11] = Growth inhibition of human OVCAR5 cells incubated for 48 hrs by sulforhodamine B assay; details: OVCAR-5, 48 h; method in brief: as §2
[12] = Growth inhibition of human RXF393 cells assessed as cell growth at 10^-7 M incubated for 48 hrs by sulforhodamine B assay; details: RXF 393, 48 h, read-out: Activity
[13] = Growth inhibition of human leukemia cells incubated for 48 hrs by sulforhodamine B assay; details: Leukemia cell; for CC50: read-out: LC50 (the source's name)
[14] = Growth inhibition of human breast cancer cells incubated for 48 hrs by sulforhodamine B assay; details: Cancer cell lines; for CC50: read-out: LC50 (the source's name)
[15] = Growth inhibition of human UACC62 cells assessed as cell growth at 10^-7 M incubated for 48 hrs by sulforhodamine B assay; details: UACC-62, 48 h, read-out: Activity
[16] = Growth inhibition of human SF539 cells assessed as cell growth at 10^-5 M incubated for 48 hrs by sulforhodamine B assay; details: SF-539, 48 h, read-out: Activity
SK-MEL-5 = experiment: Growth inhibition of human SK-MEL-5 cells assessed as cell growth at 10^-5 M incubated for 48 hrs by sulforhodamine B assay; details: SK-MEL-5, 48 h, read-out: Activity
[17] = read-out: LC50 (the source's name)
[18] = read-out: pLC50 (the source's name) (converted)

Question: With Clc1ccc(-c2nc(Nc3ccc(-c4nc5ccccc5[nH]4)cc3)nc(N3CCOCC3)n2)cc1 as the compound, how does the growth at 1 µM (A498) read?
Answer: Its growth at 1 µM is 89%.

Question: What about the growth at 0.1 µM (MDA-MB-231) of the same compound?
Answer: The growth at 0.1 µM was 92%.

Question: What about the growth at 0.01 µM [1] of the same compound?
Answer: The growth at 0.01 µM was 97%.

Question: What about the growth at 1 µM [2] of the same compound?
Answer: The growth at 1 µM was 80%.

Question: What about the GI50 (SK-MEL-2; read-out: GI50) of the same compound?
Answer: The GI50 was 1800 nM.

Question: What about the TGI (SK-MEL-2; read-out: TGI) of the same compound?
Answer: The TGI was 3.37 µM.

Question: And the GI50 (SK-MEL-2; read-out: pGI50 (converted))?
Answer: Its GI50 is 1820 nM.

Question: And the TGI (SK-MEL-2; read-out: pTGI (converted))?
Answer: The TGI was 3.39 µM.

Question: And the growth at 10 µM [3]?
Answer: The growth at 10 µM was -72%.

Question: What about the growth at 1 µM [4] of the same compound?
Answer: The growth at 1 µM was -29%.

Question: What about the growth at 0.01 µM [5] of the same compound?
Answer: Its growth at 0.01 µM is 96%.

Question: What about the growth at 10 µM [6] of the same compound?
Answer: The growth at 10 µM was -91%.

Question: What about the growth at 0.01 µM (SK-MEL-28) of the same compound?
Answer: The growth at 0.01 µM was 105%.

Question: And the GI50 (HT-29; read-out: GI50)?
Answer: Its GI50 is 228 nM.

Question: What about the TGI (HT-29; read-out: TGI) of the same compound?
Answer: The TGI was 0.523 µM.

Question: What about the GI50 (HT-29; read-out: pGI50 (converted)) of the same compound?
Answer: Its GI50 is 229 nM.

Question: What about the TGI (HT-29; read-out: pTGI (converted)) of the same compound?
Answer: Its TGI is 0.525 µM.

Question: And the growth at 0.01 µM (NCI/ADR-RES)?
Answer: The growth at 0.01 µM was 98%.

Question: And the growth at 1 µM [7]?
Answer: Its growth at 1 µM is 52%.

Question: What about the growth at 0.1 µM (NCI-H460) of the same compound?
Answer: The growth at 0.1 µM was 100%.

Question: And the growth at 10 µM (786-0)?
Answer: The growth at 10 µM was -94.5%.

Question: What about the growth at 10 µM [8] of the same compound?
Answer: The growth at 10 µM was -81.4%.

Question: What about the growth at 1 µM [9] of the same compound?
Answer: The growth at 1 µM was 15%.

Question: And the growth at 0.01 µM [10]?
Answer: Its growth at 0.01 µM is 102%.

Question: And the GI50 ([11]; read-out: GI50)?
Answer: Its GI50 is 505 nM.

Question: What about the TGI ([11]; read-out: TGI) of the same compound?
Answer: The TGI was 1.94 µM.

Question: What about the GI50 ([11]; read-out: pGI50 (converted)) of the same compound?
Answer: The GI50 was 501 nM.

Question: And the TGI ([11]; read-out: pTGI (converted))?
Answer: The TGI was 1.95 µM.

Question: What about the growth at 0.1 µM [12] of the same compound?
Answer: The growth at 0.1 µM was 106%.

Question: And the GI50 [13]?
Answer: Its GI50 is 190 nM.

Question: What about the TGI [13] of the same compound?
Answer: Its TGI is 0.58 µM.

Question: What about the CC50 [13] of the same compound?
Answer: Its CC50 is greater than 100 µM.

Question: And the GI50 [14]?
Answer: The GI50 was 620 nM.

Question: What about the TGI [14] of the same compound?
Answer: Its TGI is 1.86 µM.

Question: What about the CC50 [14] of the same compound?
Answer: Its CC50 is greater than 100 µM.

Question: And the growth at 0.1 µM [15]?
Answer: The growth at 0.1 µM was 93%.

Question: What about the growth at 10 µM [16] of the same compound?
Answer: The growth at 10 µM was -87%.

Question: And the growth at 10 µM (SK-MEL-5)?
Answer: Its growth at 10 µM is -94%.

Question: Which results are given for c1ccc2[nH]c(-c3ccc(Nc4nc(N5CCCCC5)nc(N5CCOCC5)n4)cc3)nc2c1?
Answer: growth at 1 µM (A498): 83%; growth at 0.1 µM (MDA-MB-231): 98%; growth at 0.01 µM [1]: 96%; growth at 1 µM [2]: 87%; GI50 (SK-MEL-2; read-out: GI50): 2340 nM; CC50 (SK-MEL-2; [17]): 25.8 µM; TGI (SK-MEL-2; read-out: TGI): 5.36 µM; GI50 (SK-MEL-2; read-out: pGI50 (converted)): 2340 nM; CC50 (SK-MEL-2; [18]): 25.7 µM; TGI (SK-MEL-2; read-out: pTGI (converted)): 5.37 µM; growth at 10 µM [3]: -11%; growth at 1 µM [4]: 100%; growth at 0.01 µM [5]: 94%; growth at 10 µM [6]: 10%; growth at 0.01 µM (SK-MEL-28): 100%; GI50 (HT-29; read-out: GI50): 2440 nM; CC50 (HT-29; [17]): > 100 µM; TGI (HT-29; read-out: TGI): 5.56 µM; GI50 (HT-29; read-out: pGI50 (converted)): 2450 nM; CC50 (HT-29; [18]): > 100 µM; TGI (HT-29; read-out: pTGI (converted)): 5.62 µM; growth at 0.01 µM (NCI/ADR-RES): 99%; growth at 1 µM [7]: 93%; growth at 0.1 µM (NCI-H460): 98%; growth at 10 µM (786-0): -57.3%; growth at 10 µM [8]: -22.7%; growth at 1 µM [9]: 96%; growth at 0.01 µM [10]: 101%; GI50 ([11]; read-out: GI50): 4060 nM; CC50 [11, 17]: > 100 µM; TGI ([11]; read-out: TGI): 29.3 µM; GI50 ([11]; read-out: pGI50 (converted)): 4070 nM; CC50 [11, 18]: > 100 µM; TGI ([11]; read-out: pTGI (converted)): 29.5 µM; growth at 0.1 µM [12]: 91%; GI50 [13]: 2370 nM; TGI [13]: 6.5 µM; CC50 [13]: > 100 µM; GI50 [14]: 2360 nM; TGI [14]: 6.72 µM; CC50 [14]: 92.7 µM; growth at 0.1 µM [15]: 96%; growth at 10 µM [16]: -28%; growth at 10 µM (SK-MEL-5): -90%

Reference: ChEMBL document CHEMBL3808334, “Synthesis and in vitro evaluation of novel triazine analogues as anticancer agents and their interaction studies with bovine serum albumin” (Eur J Med Chem, 2016)
